# TRPML3 agonist – human mucolipin-3 channel agonism. Q8TDD5. hit rate 0.29% among 220,000. HEK293 TRPML3-YFP, Fluo-8 calcium fluorescence; 100% = the carbachol control signal. activation, % at 3 µM;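 active = activation above its plate's cutoff, the mean activation of the plate's test wells plus 3 SD, cut at about 12% in these data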;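 note: 0% = DMSO only wells and 100% = carbachol wells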
# Target sequence (Q8TDD5 whole entry, looked up): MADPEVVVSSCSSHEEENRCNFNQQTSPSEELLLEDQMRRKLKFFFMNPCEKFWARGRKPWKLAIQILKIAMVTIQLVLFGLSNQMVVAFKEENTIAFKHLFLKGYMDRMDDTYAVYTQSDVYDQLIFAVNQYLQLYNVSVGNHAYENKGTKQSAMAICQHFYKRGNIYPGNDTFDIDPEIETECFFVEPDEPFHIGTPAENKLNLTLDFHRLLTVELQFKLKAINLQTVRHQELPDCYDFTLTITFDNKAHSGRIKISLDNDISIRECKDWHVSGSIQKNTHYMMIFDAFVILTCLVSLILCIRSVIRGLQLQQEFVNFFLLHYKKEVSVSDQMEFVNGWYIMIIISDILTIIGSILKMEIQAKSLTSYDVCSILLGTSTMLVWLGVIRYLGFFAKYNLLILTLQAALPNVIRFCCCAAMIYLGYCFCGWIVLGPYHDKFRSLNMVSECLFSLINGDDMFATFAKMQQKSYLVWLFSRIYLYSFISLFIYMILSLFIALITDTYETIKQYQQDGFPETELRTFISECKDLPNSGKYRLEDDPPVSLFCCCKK
#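 Material: TRPML3-YFP stable HEK293 cells | Dosing: One concentration, 3 µM nominal, 0.3% DMSO | Timing: 125 s total fluorescence read per well | Technique: Fluo-8 calcium dye fluorescence, ex 470-495, em 515-575 nm | Measure: Percent activation from peak-to-basal fluorescence ratio, scaled between DMSO and carbachol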
# LANA-H2A inh – blocks KSHV LANA binding to histone H2A/H2B | cell-free LANA-H2A/H2B peptide, fluorescence polarization | inhibition, % (test concentration not listed) | hit rate 0.6% among 320,000 | AID 2629; in the data active = inhibition mostly above about 10%, no sharp cut-off; inactive = mostly below about 6.7%
# zfTRPN1 agonist – agonists of zebrafish TRPN1 channel | hit rate 0.18% among 220,000 | HEK293 zebrafish TRPN1-YFP, Fluo-8 calcium fluorescence; 100% = response to 87 µM carbachol | activation, % at 3 µM;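 active = activation above its plate's cutoff, the mean activation of test wells on that plate plus 3 SD, cut at about 19% in these data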;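 note: 0% = DMSO alone and 100% = 87 µM carbachol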
#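 Material – zebrafish TRPN1-YFP in HEK293 cells · Doses – 3 µM single point · Schedule – dye 1 h 37 °C plus 30 min RT · Signal – Fluo-8 calcium fluorescence, excitation 470-495 nm, emission 515-575 nm · Read-out – % activation versus carbachol response · Control set – carbachol high, DMSO low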
# GPR7 antag – antagonists of human GPR7 (neuropeptides B/W receptor 1). P48145. GPR7-expressing cells, fluorescence antagonist assay. inhibition, % at 4.4 µM. hit rate 1.1% among 290,000. AID 1861; in the data active = inhibition above about 16%, passing the limit was not always enough;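 note: cells stimulated with the agonist NPW; 0% = agonist with vehicle and 100% = vehicle without agonist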
# TAAR1 agonist – human TAAR1 agonism; activation, % at 3 µM; CHO RD-HGA16 TAAR1, Fluo-8 calcium fluorescence; vehicle wells 0%, saturating PEA agonist 100%; Q96RJ0; hit rate 0.99% among 360,000; AID 624467;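 active = activation above the mean activation of all test compounds in the run plus 3 SD, cut at about 38% in these data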
#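 test system = CHO RD-HGA16 cells carrying human TAAR1 plus Gα16 | schedule = 17-24 h seeding, 75 min 37 °C dye, 30 min RT | compound dosing = 3 µM single concentration | control set = DMSO and PEA EC100 | replicates = n 1 | signal = Fluo-8 fluorescence, 5 s baseline then 140 s kinetic read | measure = percent activation vs PEA EC100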
# TAAR1 antagonist – human TAAR1 antagonism. Q96RJ0. CHO RD-HGA16 TAAR1, Fluo-8 calcium fluorescence, antagonist. inhibition, % at 3 µM. hit rate 1.5% among 360,000;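 active = inhibition above a per-plate cutoff, the mean inhibition of test compounds on that plate plus 3 SD, cut at about 49% in these data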;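 note: 0% = DMSO plus EC80 beta-PEA response and 100% = DMSO alone without agonist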
#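 System: RD-HGA16 CHO cells with stable hTAAR1 and Gα16 | Probe or stimulus: EC80 β-phenethylamine stimulus | Dosing: 3 µM, single point | Times: Dye loading 75 min at 37 °C, then 30 min room temperature | Measured by: Fluo-8 calcium-sensitive fluorescence | Read-out basis: % inhibition of agonist calcium response | Replicates: n of 1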
# GPR7 antag cf – confirmation of human GPR7 antagonists | shares compounds with GPR7 antag | GPR7-expressing cells, calcium fluorescence antagonist mode | inhibition, % at 4.4 µM | hit rate 52% among 2,400 | AID 1952; in the data active = inhibition above about 24%;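 note: stimulated with the GPR7 agonist NPW; 0% = agonist plus vehicle and 100% = vehicle alone without agonist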
# MCHR1 antagonist – antagonizes human MCHR1, a GPR7 antagonist counter-screen; hit rate 62% among 2,400; AID 2148; shares compounds with GPR7 antag; inhibition, % at 4.4 µM; MCHR1-expressing cells, fluorescence antagonist assay; in the data active = inhibition above about 22%;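 note: 0% = vehicle with agonist and 100% = vehicle without agonist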
# An asterisk follows results filed as active; . = no result shown. Hits are enriched below; roughly 3.4% of the tested compounds scored in any of these assays.
SMILES,TRPML3 agonist,LANA-H2A inh,zfTRPN1 agonist,GPR7 antag,TAAR1 agonist,TAAR1 antagonist,GPR7 antag cf,MCHR1 antagonist
CC(C)C[C@H](NC(=O)N1CCOCC1)C(=O)N1CCC[C@H]1C(=O)NCc1ccccc1,.,.,.,.,4,-21,.,.
CC(C)C(=O)N1CCN(c2ccccc2NC(=O)Cc2ccc(Cl)cc2)CC1,-1,4,-1,29*,-1,1,39*,37*
CCn1cc(CN2CCC(n3nccc3NC(=O)C3CCCC3)CC2)cn1,.,1,.,-14,1,3,.,.
C/C(=N\NC(=O)c1nnn(-c2nonc2N)c1C)c1ccc(OCc2ccccc2)cc1,.,-4,.,39*,2,-19,-1,8
CC1CCN(c2nc(CN3CCCCC3)nc3scc(-c4ccccc4)c23)CC1,1,0,-1,23*,13,-12,32*,32*
CCc1cc(C(=O)OC)c(NC(=O)CCCC(=O)O)s1,1,5,0,26*,9,2,-3,0
Clc1cccc(Cc2c(C3CCCCC3)nc3c4ccccc4ccn23)c1,.,.,.,.,0,8,.,.
COc1ccc(C(CNC(=O)COc2ccc(Cl)c(C)c2)N2CCCCC2)cc1 (stereo not given),.,.,.,28*,-2,3,30*,19
CN(C)S(=O)(=O)n1cc(/C=C(\NC(=O)c2ccccc2Cl)C(=O)N2CCCC2)c2ccccc21,.,4,.,31*,14,45,10,34*
O=C(NCCN1CCOCC1)c1cc(Br)ccc1Cl,.,-3,.,29*,10,-13,-12,12
CC(=O)N1CCN(c2cc(-c3ccccc3)nc3cc(-c4cccc(Cl)c4)nn23)CC1,.,.,.,.,0,16,.,.
COc1ccc(-c2nnn(CC(=O)NCc3ccc4c(c3)OCO4)n2)cc1OC,0,-3,-1,22*,4,10,0,2
CN1C(C(=O)N2CCc3ccccc3C2)=CC(c2ccc(F)cc2)=NS1(=O)=O,.,4,.,30*,42*,9,20,25*
O=C(OC1C2CCC1C1CN(CCc3ccccc3)CC12)c1ccccc1 (stereo not given),1,5,2,42*,7,-1,42*,24*
CCOC(=O)[C@]12CCCC=C1N(Cc1ccco1)C(=O)[C@H](CC(=O)NCCc1ccccc1OC)C2,.,.,.,.,35,-15,.,.
COc1ccc(N(C)S(=O)(=O)c2cccc(C(=O)NC3CCC(C)CC3)c2)cc1 (stereo not given),1,0,-3,40*,9,18,36*,48*
O=C(Nc1cccc(Cl)c1)N1CCc2ccccc2C1,.,-5,.,-8,31,14,.,.
COc1cc(C2c3sc(=O)[nH]c3SC3C4CCC(C4)C23)ccc1O (stereo not given),0,-1,0,27*,19,4,-18,15
CCCC(=O)Nc1nc(-c2ccc(OC)cc2)cs1,1,2,0,22*,10,2,24*,36*
CCOC(=O)C1CCN(C2=C(NS(=O)(=O)c3ccc(Cl)cc3)C(=O)c3ccccc3C2=O)CC1,-2,-4,-4,-17,-2,31,.,.
O=C1c2ccccc2C(=O)N1c1ccc(Cl)cc1,0,1,-2,-10,.,.,.,.
COc1ccc(NC(=O)c2cccc(Oc3ccc([N+](=O)[O-])cc3Cl)c2)cc1,0,-7,0,34*,2,20,11,36*
CC1=C[C@@H]2[C@H]3C(=O)N(Cc4ccccc4)C(=O)[C@H]3[C@@H]1[C@@H]1O[C@@]3(C(=O)N(C)c4ccccc43)C3=C(CCCC3=O)N21,.,.,.,.,8,-3,.,.
O=C(NC(=S)Nc1cccc([N+](=O)[O-])c1)C1CCCCC1,.,-5,.,32*,1,-2,33*,39*

# Source: PubChem BioAssay
